Here are results for 5 compounds from ChEMBL document CHEMBL1146380, “Synthesis, antimicrobial activity, and QSAR studies of furan-3-carboxamides” (2007).

The structures appear in SMILES notation. ≈ marks a conversion by molar mass, not a printed value. Calls of active or inactive are those of the source. No cut-off for these calls is given here.

For one experiment, the system named is Candida albicans. The experiment is described as follows: Antimicrobial activity against Candida albicans ATCC 44373 by broth microdilution method. The experiment is classed as functional. The procedure, abridged:
(§1)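 Yeasts grown on potato dextrose agar. Inoculum was standardized by McFarland turbidity as for bacteria, into RPMI 1640 broth (M27-A2). DMSO-dissolved compound was tested in twofold dilutions from 320 to 1.25 at 35 °C for 24 h, in duplicate. MIC was the lowest concentration completely inhibiting visible growth. Fungicidal concentration was read by subculturing 20 µL from clear wells on Sabouraud dextrose agar at 35 °C.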
A general note: Broth dilution looks for growth in wells or tubes with falling amounts of substance.

The subject of the next experiment is Candida dubliniensis. Briefly: Antimicrobial activity against Candida dubliniensis CBS 7987 by broth microdilution method. The experiment is classed as functional. A digest of the protocol:
as §1

The next experiment relates to Nakaseomyces glabratus. The experiment is described as follows: Antimicrobial activity against Candida glabrata […] by broth microdilution method. Format: functional. A digest of the protocol: as §1
In experiment [1] the test system is Cryptococcus deneoformans. The experiment is described as follows: Antimicrobial activity against Cryptococcus neoformans var.neoformans serotype D ATCC 28952 by broth microdilution method. The experiment is classed as functional. The procedure, abridged:
(§2)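 Organism grown on potato dextrose agar, with turbidity-standardized inoculum in RPMI 1640 broth (M27-A2). DMSO-dissolved compound was tested in twofold dilutions from 320 to 1.25 at 35 °C, incubated up to 72 h, in duplicate. MIC was the lowest concentration with no visible growth. Cidal concentration was read by subculturing 20 µL from clear wells on Sabouraud dextrose agar, incubated for the same period.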

The next experiment deals with Saccharomyces cerevisiae. The experiment is described as follows: Antimicrobial activity against Saccharomyces cerevisiae ATCC 2601 by broth microdilution method. The experiment is classed as functional. A digest of the protocol: as §2
A further experiment relates to Staphylococcus aureus. Briefly: Antimicrobial activity against Staphylococcus aureus ATCC 25923 by broth microdilution method. The experiment is classed as functional. The settings on record: for MBC: read-out: MFC. The procedure, abridged:
(§3)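 Bacteria grown overnight on Mueller–Hinton agar. Colonies were suspended in saline to McFarland turbidity (about 10^8 cfu/mL), diluted 1:100 in saline, then 1:20 in Mueller–Hinton broth, giving 5 · 10^4 cfu/mL per well. DMSO-dissolved compound was tested in twofold dilutions from 320 to 1.25 at 35 °C for 24 h. MIC was the lowest concentration with no visible turbidity (M7-A4). Bactericidal concentration was read by subculturing clear wells on Mueller–Hinton agar.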

In a further experiment the test system is Klebsiella pneumoniae. Briefly: Antimicrobial activity against Klebsiella pneumoniae ATCC 1003 by broth microdilution method. Format: functional. The procedure, abridged: as §3
For the next experiment, the system named is Escherichia coli. The experiment is described as follows: Antimicrobial activity against Escherichia coli ATCC 25922 by broth microdilution method. Format: functional. The procedure, abridged:
as §3

Experiment [2] in a line: Antimicrobial activity against Salmonella setubal ATCC 19196 by broth microdilution method. The settings on record: Salmonella enterica. Format: functional, Salmonella enterica subsp. enterica serovar Setubal. A digest of the protocol: as §3
For another experiment, the system named is Pseudomonas aeruginosa. Briefly: Antimicrobial activity against Pseudomonas aeruginosa ATCC 27853 by broth microdilution method. The experiment is classed as functional. The procedure, abridged:
as §3

The subject of a further experiment is Prototheca zopfii. Briefly: Antimicrobial activity against Prototheca zopfii by broth microdilution method. Format: functional. The procedure, abridged:
as §2

In a further experiment the test system is Rhizopus arrhizus. The experiment is described as follows: Antimicrobial activity against Rhizopus oryzae isolate by broth microdilution method. The experiment is classed as functional.
The next experiment concerns Sporothrix schenckii. Briefly: Antimicrobial activity against Sporothrix schenckii ATCC 1146 by broth microdilution method. The experiment is classed as functional.
In another experiment the test system is Fusarium solani. Briefly: Antimicrobial activity against Fusarium solani isolate by broth microdilution method. The experiment is classed as functional.
The test system of another experiment is Aspergillus fumigatus. Briefly: Antimicrobial activity against Aspergillus fumigatus isolate by broth microdilution method. The experiment is classed as functional.
A further experiment concerns Aspergillus flavus. The experiment is described as follows: Antimicrobial activity against Aspergillus flavus isolate by broth microdilution method. The experiment is classed as functional.
The subject of a further experiment is Aspergillus niger. The experiment is described as follows: Antimicrobial activity against Aspergillus niger isolate by broth microdilution method. The experiment is classed as functional.
For a further experiment, the system named is Aspergillus terreus. Briefly: Antimicrobial activity against Aspergillus terreus isolate by broth microdilution method. Format: functional.
The subject of the next experiment is Scedosporium boydii. Briefly: Antimicrobial activity against Pseudallescheria boydii isolate by broth microdilution method. The experiment is classed as functional.

Usually MIC stands for the least concentration at which growth counts as inhibited. As for `OC(Cn1cncn1)(Cn1cncn1)c1ccc(F)cc1F` [FLUCONAZOLE], the MIC was 4 µg/mL (≈ 13.1 µM) against Candida albicans; 2 µg/mL (≈ 6.53 µM) in the experiment on Candida dubliniensis; 8 µg/mL (≈ 26.1 µM) against Nakaseomyces glabratus; 2 µg/mL (≈ 6.53 µM) in experiment [1]; 1 µg/mL (≈ 3.27 µM) against Saccharomyces cerevisiae.

For `C[C@@H](O)[C@H]1C(=O)N2C(C(=O)O)=C(SCCNC=N)C[C@H]12` [IMIPENEM ANHYDROUS], the MIC was 0.06 µg/mL (≈ 0.2 µM) against Staphylococcus aureus; less than 4 µg/mL against Klebsiella pneumoniae; 0.06 µg/mL (≈ 0.2 µM) against Escherichia coli; less than 4 µg/mL in experiment [2]; 2 µg/mL (≈ 6.68 µM) in the experiment on Pseudomonas aeruginosa.

As for `O=C(Nc1ccccc1O)c1ccoc1`, the MFC was determined as 320 µg/mL (≈ 1570 µM) against Candida albicans; 160 µg/mL (≈ 787 µM) in the experiment on Candida dubliniensis; 160 µg/mL (≈ 787 µM) against Nakaseomyces glabratus; 20 µg/mL (≈ 98.4 µM) in [1]; 160 µg/mL (≈ 787 µM) in the experiment on Saccharomyces cerevisiae; 80 µg/mL (≈ 394 µM) in the experiment on Prototheca zopfii. Further, the MFC in the experiment on Rhizopus arrhizus is 320 µg/mL (≈ 1570 µM); against Sporothrix schenckii, 320 µg/mL (≈ 1570 µM); in the experiment on Aspergillus fumigatus, 320 µg/mL (≈ 1570 µM); against Aspergillus niger it was 320 µg/mL (≈ 1570 µM); with Scedosporium boydii, 160 µg/mL (≈ 787 µM). For the same compound, the MIC in the experiment with Candida albicans came out at 160 µg/mL (≈ 787 µM); with Candida dubliniensis it was 80 µg/mL (≈ 394 µM); against Nakaseomyces glabratus, 160 µg/mL (≈ 787 µM); in experiment [1], 5 µg/mL (≈ 24.6 µM); against Saccharomyces cerevisiae, 160 µg/mL (≈ 787 µM); against Staphylococcus aureus it was 20 µg/mL (≈ 98.4 µM). Also, the MIC was determined as 20 µg/mL (≈ 98.4 µM) in the experiment on Klebsiella pneumoniae; 160 µg/mL (≈ 787 µM) against Escherichia coli; 160 µg/mL (≈ 787 µM) in experiment [2]; 40 µg/mL (≈ 197 µM) with Prototheca zopfii; 10 µg/mL (≈ 49.2 µM) in the experiment on Pseudomonas aeruginosa; 320 µg/mL (≈ 1570 µM) with Rhizopus arrhizus. Moreover, the MIC against Sporothrix schenckii was determined as 320 µg/mL (≈ 1570 µM); in the experiment with Fusarium solani, 320 µg/mL (≈ 1570 µM); in the experiment with Aspergillus fumigatus, 160 µg/mL (≈ 787 µM); in the experiment on Aspergillus flavus it was 320 µg/mL (≈ 1570 µM); with Aspergillus niger it was 320 µg/mL (≈ 1570 µM); in the experiment on Aspergillus terreus, 320 µg/mL (≈ 1570 µM). The compound also showed an MIC against Scedosporium boydii of 160 µg/mL (≈ 787 µM). The MBC turned out to be 320 µg/mL (≈ 1570 µM) in the experiment with Staphylococcus aureus; 320 µg/mL (≈ 1570 µM) in the experiment on Klebsiella pneumoniae (read-out: MFC); 320 µg/mL (≈ 1570 µM) in the experiment with Escherichia coli; 320 µg/mL (≈ 1570 µM) in experiment [2]; 160 µg/mL (≈ 787 µM) against Pseudomonas aeruginosa. Besides, the outcome with Fusarium solani, in the experiment with Aspergillus flavus and in the experiment with Aspergillus terreus was inactive.

For `O=C(Nn1cnnc1)c1ccoc1`, the MFC with Candida albicans worked out at 40 µg/mL (≈ 225 µM); against Candida dubliniensis, 40 µg/mL (≈ 225 µM); in the experiment with Nakaseomyces glabratus, 80 µg/mL (≈ 449 µM); in [1] it was 40 µg/mL (≈ 225 µM); against Saccharomyces cerevisiae, 160 µg/mL (≈ 898 µM); against Prototheca zopfii, 320 µg/mL (≈ 1800 µM). In addition, the MFC with Aspergillus fumigatus and with Aspergillus terreus was 320 µg/mL (≈ 1800 µM) throughout. Also, the MIC with Candida albicans was 40 µg/mL (≈ 225 µM); against Candida dubliniensis, 40 µg/mL (≈ 225 µM); against Nakaseomyces glabratus, 40 µg/mL (≈ 225 µM); in experiment [1], 10 µg/mL (≈ 56.1 µM); in the experiment on Saccharomyces cerevisiae, 80 µg/mL (≈ 449 µM); in the experiment with Staphylococcus aureus, 320 µg/mL (≈ 1800 µM). The MIC with Klebsiella pneumoniae turned out to be 320 µg/mL (≈ 1800 µM); against Escherichia coli it was 160 µg/mL (≈ 898 µM); in [2], 160 µg/mL (≈ 898 µM); against Prototheca zopfii, 80 µg/mL (≈ 449 µM); against Pseudomonas aeruginosa, 40 µg/mL (≈ 225 µM); against Rhizopus arrhizus, 320 µg/mL (≈ 1800 µM). The MIC with Sporothrix schenckii, with Fusarium solani, against Aspergillus fumigatus, in the experiment with Aspergillus niger and with Aspergillus terreus was 320 µg/mL (≈ 1800 µM) throughout. The MBC was determined as 320 µg/mL (≈ 1800 µM) in the experiment on Staphylococcus aureus, 320 µg/mL (≈ 1800 µM) in the experiment with Escherichia coli, 320 µg/mL (≈ 1800 µM) in experiment [2] and 160 µg/mL (≈ 898 µM) with Pseudomonas aeruginosa. The result in the experiment on Klebsiella pneumoniae, in the experiment with Rhizopus arrhizus, in the experiment with Sporothrix schenckii, in the experiment on Fusarium solani, in the experiment on Aspergillus flavus and in the experiment with Scedosporium boydii was inactive.

On to `C[C@@H]1[C@H](O)[C@@H](C)/C=C/C=C/C=C/C=C/C=C/C=C/C=C/[C@H](O[C@@H]2O[C@H](C)[C@@H](O)[C@H](N)[C@@H]2O)C[C@@H]2O[C@](O)(C[C@@H](O)C[C@@H](O)[C@H](O)CC[C@@H](O)C[C@@H](O)CC(=O)O[C@H]1C)C[C@H](O)[C@H]2C(=O)O` [AMPHOTERICIN B], for which the MIC worked out at 0.5 µg/mL (≈ 0.541 µM) in the experiment with Prototheca zopfii; 1 µg/mL (≈ 1.08 µM) with Rhizopus arrhizus; 0.5 µg/mL (≈ 0.541 µM) with Sporothrix schenckii; 1 µg/mL (≈ 1.08 µM) with Fusarium solani; 1 µg/mL (≈ 1.08 µM) in the experiment with Aspergillus fumigatus; 1 µg/mL (≈ 1.08 µM) against Aspergillus flavus. Besides, the MIC with Aspergillus niger came out at 1 µg/mL (≈ 1.08 µM); against Aspergillus terreus, 2 µg/mL (≈ 2.16 µM); against Scedosporium boydii, 4 µg/mL (≈ 4.33 µM).
